From ChEMBL document CHEMBL2434951, “Synthesis and antimicrobial activity of polyhalobenzonitrile quinazolin-4(3H)-one derivatives” (2013)
In brackets after ≈: the same amount, converted by molar mass. Activity calls are given as the source filed them. No cut-off for these calls is given here.

Key:
Format in all cases: functional
[1] = test system: Pseudomonas aeruginosa; assay: Antibacterial activity against Pseudomonas aeruginosa ATCC 15442 assessed as growth inhibition at 1000 ug/mL after 24 hrs by disk diffusion assay; conditions: for zone of inhibition at 1000 µg/mL: ATCC 15442, 24 h, read-out: DIZ
Method in brief: (§1)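 Disk diffusion on nutrient agar, inoculum spread evenly. Disks of 6 mm Whatman No. 1 paper, dry-heat sterilized at 121 °C for 1 h, soaked in test compound at 1000 (micro)g/mL. Norfloxacin and chlorothalonil disks as positive controls, DMSO disks as negative control. Plates incubated 24 h at 37 °C. Inhibition zone diameter measured in mm.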

[2] = test system: Pseudomonas aeruginosa; assay: Antibacterial activity against Pseudomonas aeruginosa ATCC 15442 assessed as growth inhibition after 24 hrs by liquid dilution method
Method in brief: (§2)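 Liquid (tube) dilution. Compounds and positive controls in DMSO at 11 concentrations from 0.98 upward. Each tube held 1 mL compound solution plus bacterial or fungal inoculum and sterile water. Incubated 24 h, then checked for turbidity; MIC is the lowest concentration without growth. Chlorothalonil, norfloxacin and fluconazole as standards.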

[3] = test system: Staphylococcus aureus; assay: Antibacterial activity against Staphylococcus aureus ATCC 6538 assessed as growth inhibition at 1000 ug/mL after 24 hrs by disk diffusion assay; conditions: for zone of inhibition at 1000 µg/mL: ATCC 6538, 24 h, read-out: DIZ; method in brief: as §1
[4] = test system: Staphylococcus aureus; assay: Antibacterial activity against Staphylococcus aureus ATCC 6538 assessed as growth inhibition after 24 hrs by liquid dilution method; method in brief: as §2
[5] = test system: Escherichia coli; assay: Antibacterial activity against Escherichia coli ATCC 8099 assessed as growth inhibition at 1000 ug/mL after 24 hrs by disk diffusion assay; conditions: for zone of inhibition at 1000 µg/mL: ATCC 8099, 24 h, read-out: DIZ; method in brief: as §1
[6] = test system: Bacillus cereus; assay: Antibacterial activity against Bacillus cereus ATCC 14579 assessed as growth inhibition after 24 hrs by liquid dilution method; method in brief: as §2
[7] = test system: Bacillus cereus; assay: Antibacterial activity against Bacillus cereus ATCC 14579 assessed as growth inhibition at 1000 ug/mL after 24 hrs by disk diffusion assay; conditions: for zone of inhibition at 1000 µg/mL: ATCC 14579, 24 h, read-out: DIZ; method in brief: as §1
[8] = test system: Escherichia coli; assay: Antibacterial activity against Escherichia coli ATCC 8099 assessed as growth inhibition after 24 hrs by liquid dilution method; method in brief: as §2
[9] = test system: Candida albicans; assay: Antifungal activity against Candida albicans ATCC 10231 assessed as growth inhibition at 1000 ug/mL after 24 hrs by disk diffusion assay; conditions: for zone of inhibition at 1000 µg/mL: ATCC 10231, 24 h, read-out: DIZ; method in brief: as §1

Row | Compound | MIC ([2]; ATCC 15442, 24 h) [µg/mL] | MIC ([4]; ATCC 6538, 24 h) [µg/mL] | MIC ([6]; ATCC 14579, 24 h) [µg/mL] | MIC ([8]; ATCC 8099, 24 h) [µg/mL] | MIC [2] | MIC [4] | MIC [8] | MIC [6] | zone of inhibition at 1000 µg/mL [1] [mm] | zone of inhibition at 1000 µg/mL [3] [mm] | zone of inhibition at 1000 µg/mL [5] [mm] | zone of inhibition at 1000 µg/mL [7] [mm] | zone of inhibition at 1000 µg/mL [9] [mm] | diameter of the inhibition zone (DIZ) [1] | diameter of the inhibition zone (DIZ) [3] | diameter of the inhibition zone (DIZ) [7] | diameter of the inhibition zone (DIZ) [9] | diameter of the inhibition zone (DIZ) [5]
1 | N#Cc1c(F)c(Cl)c(Nc2ccc(Nc3ccc(Cl)cc3)c3c(=O)[nH]cnc23)c(C#N)c1F | 500 (≈ 1030 µM) | 20.8 (≈ 43 µM) | 41.7 (≈ 86.3 µM) | 208 (≈ 431 µM) | – | – | – | – | 12 | 9.7 | 9 | 10.4 | 8.5 | – | – | – | – | –
2 | CN(C)c1ccc(N)c2nc[nH]c(=O)c12 | – | – | – | – | – | – | – | – | – | – | 8.5 | – | – | inactive | inactive | inactive | inactive | –
3 | N#Cc1c(Cl)c(Cl)c(Nc2ccc(Nc3ccccc3)c3c(=O)[nH]cnc23)c(C#N)c1Cl | 83.4 (≈ 173 µM) | 125 (≈ 259 µM) | 0.5 (≈ 1.04 µM) | 250 (≈ 519 µM) | – | – | – | – | 11.3 | 10 | 11 | 11.7 | 10.3 | – | – | – | – | –
4 | Cc1cccc(Nc2ccc(Nc3c(Cl)c(F)c(C#N)c(F)c3C#N)c3nc[nH]c(=O)c23)c1 | 417 (≈ 900 µM) | 500 (≈ 1080 µM) | 292 (≈ 630 µM) | 500 (≈ 1080 µM) | – | – | – | – | 10 | 9.8 | 9.3 | 10 | 9.5 | – | – | – | – | –
5 | CCN(CC)c1ccc(N)c2nc[nH]c(=O)c12 | – | – | – | – | – | – | – | – | 7.5 | 7.3 | 6 | 6 | – | – | – | – | inactive | –
6 | Nc1ccc(Nc2ccc(F)cc2)c2c(=O)[nH]cnc12 | – | – | – | – | – | – | – | – | 6 | – | – | 6 | – | – | inactive | – | inactive | inactive
7 | N#Cc1c(F)c(Cl)c(Nc2ccc(Nc3ccccc3)c3c(=O)[nH]cnc23)c(C#N)c1F | 500 (≈ 1110 µM) | – | 500 (≈ 1110 µM) | – | – | inactive | inactive | – | 9.5 | 8.9 | – | 6 | 6 | – | – | – | – | inactive
8 | Nc1ccccc1Nc1ccc([N+](=O)[O-])c2nc[nH]c(=O)c12 | – | – | – | – | – | – | – | – | – | – | 7.8 | – | – | inactive | inactive | inactive | inactive | –
9 | Cc1ccc(Nc2ccc(Nc3c(Cl)c(Cl)c(C#N)c(Cl)c3C#N)c3nc[nH]c(=O)c23)cc1C | – | 15.6 (≈ 30.6 µM) | 0.8 (≈ 1.57 µM) | 83.3 (≈ 163 µM) | inactive | – | – | – | 9.4 | 8.5 | 10.8 | 11 | 10 | – | – | – | – | –
10 | CCN(CC)c1ccc(Nc2c(Cl)c(Cl)c(C#N)c(Cl)c2C#N)c2nc[nH]c(=O)c12 | – | – | – | – | – | – | – | – | 7.5 | 7.7 | 6 | 6 | – | – | – | – | inactive | –
11 | Nc1ccc(N2CCCCC2)c2c(=O)[nH]cnc12 | – | – | – | – | – | – | – | – | – | – | 7.8 | – | – | inactive | inactive | inactive | inactive | –
12 | Cc1ccc(Nc2ccc(N)c3nc[nH]c(=O)c23)cc1 | – | – | – | – | – | – | – | – | – | – | – | – | – | inactive | inactive | inactive | inactive | inactive
13 | Cc1ccc(Nc2ccc(N)c3nc[nH]c(=O)c23)cc1C | – | – | – | – | – | – | – | – | – | 6.5 | – | – | – | inactive | – | inactive | inactive | inactive
14 | Nc1ccc(Nc2ccc(Cl)cc2)c2c(=O)[nH]cnc12 | – | – | – | – | – | – | – | – | – | – | – | – | – | inactive | inactive | inactive | inactive | inactive
15 | Cc1cccc(Nc2ccc(N)c3nc[nH]c(=O)c23)c1 | – | – | – | – | – | – | – | – | – | – | 6.5 | – | – | inactive | inactive | inactive | inactive | –
16 | Cc1cc(C)cc(Nc2ccc(N)c3nc[nH]c(=O)c23)c1 | – | – | – | – | – | – | – | – | 6.3 | – | – | 6 | – | – | inactive | – | inactive | inactive

Second part, led by results:

Row | MIC ([2]; ATCC 15442, 24 h) [µg/mL] | MIC ([4]; ATCC 6538, 24 h) [µg/mL] | MIC ([6]; ATCC 14579, 24 h) [µg/mL] | MIC ([8]; ATCC 8099, 24 h) [µg/mL] | MIC [2] | MIC [4] | MIC [8] | MIC [6] | Compound | zone of inhibition at 1000 µg/mL [1] [mm] | zone of inhibition at 1000 µg/mL [3] [mm] | zone of inhibition at 1000 µg/mL [5] [mm] | zone of inhibition at 1000 µg/mL [7] [mm] | zone of inhibition at 1000 µg/mL [9] [mm] | diameter of the inhibition zone (DIZ) [1] | diameter of the inhibition zone (DIZ) [3] | diameter of the inhibition zone (DIZ) [7] | diameter of the inhibition zone (DIZ) [9] | diameter of the inhibition zone (DIZ) [5]
17 | – | 5.2 (≈ 10.5 µM) | 1 (≈ 2.02 µM) | 104 (≈ 210 µM) | inactive | – | – | – | Cc1cccc(Nc2ccc(Nc3c(Cl)c(Cl)c(C#N)c(Cl)c3C#N)c3nc[nH]c(=O)c23)c1 | 10 | 9.7 | 10.3 | 11 | 10 | – | – | – | – | –
18 | 125 (≈ 237 µM) | 250 (≈ 475 µM) | 41.7 (≈ 79.2 µM) | 167 (≈ 316 µM) | – | – | – | – | N#Cc1c(Cl)c(Cl)c(Nc2ccccc2Nc2ccc([N+](=O)[O-])c3nc[nH]c(=O)c23)c(C#N)c1Cl | 6.7 | 7.3 | 7 | 11.2 | – | – | – | – | inactive | –
19 | 417 (≈ 807 µM) | 4.7 (≈ 9.11 µM) | 83.3 (≈ 161 µM) | 333 (≈ 646 µM) | – | – | – | – | N#Cc1c(Cl)c(Cl)c(Nc2ccc(Nc3ccc(Cl)cc3)c3c(=O)[nH]cnc23)c(C#N)c1Cl | 9.5 | 8.8 | 9 | 9 | 9.5 | – | – | – | – | –
20 | 208 (≈ 450 µM) | 208 (≈ 450 µM) | 52.1 (≈ 113 µM) | 208 (≈ 450 µM) | – | – | – | – | Cc1ccccc1Nc1ccc(Nc2c(Cl)c(F)c(C#N)c(F)c2C#N)c2nc[nH]c(=O)c12 | 9.5 | 10.3 | 9.7 | 10.8 | 7.5 | – | – | – | – | –
21 | 83.4 (≈ 168 µM) | 52.1 (≈ 105 µM) | 0.5 (≈ 1.01 µM) | 125 (≈ 252 µM) | – | – | – | – | Cc1ccccc1Nc1ccc(Nc2c(Cl)c(Cl)c(C#N)c(Cl)c2C#N)c2nc[nH]c(=O)c12 | 9 | 10 | 12.5 | 10.5 | – | – | – | – | inactive | –
22 | 52.1 (≈ 105 µM) | 10.4 (≈ 21 µM) | 0.7 (≈ 1.41 µM) | 104 (≈ 210 µM) | – | – | – | – | Cc1ccc(Nc2ccc(Nc3c(Cl)c(Cl)c(C#N)c(Cl)c3C#N)c3nc[nH]c(=O)c23)cc1 | 12 | 9.3 | 10.5 | 11 | 9.5 | – | – | – | – | –
23 | 20.8 (≈ 66.8 µM) | 10.4 (≈ 33.4 µM) | 20.8 (≈ 66.8 µM) | 20.8 (≈ 66.8 µM) | – | – | – | – | Cc1ccc(N)c(Nc2ccc([N+](=O)[O-])c3nc[nH]c(=O)c23)c1 | 16.8 | 5.3 | 14.7 | 15 | 13.5 | – | – | – | – | –
24 | 250 (≈ 991 µM) | 208 (≈ 824 µM) | 125 (≈ 495 µM) | 208 (≈ 826 µM) | – | – | – | – | Nc1ccc(Nc2ccccc2)c2c(=O)[nH]cnc12 | 7 | – | – | 9.5 | – | – | inactive | – | inactive | inactive
25 | 417 (≈ 771 µM) | 500 (≈ 925 µM) | 52.1 (≈ 96.3 µM) | 417 (≈ 771 µM) | – | – | – | – | Cc1ccc(Nc2c(Cl)c(Cl)c(C#N)c(Cl)c2C#N)c(Nc2ccc([N+](=O)[O-])c3nc[nH]c(=O)c23)c1 | 9.5 | 9.3 | 9 | 10.7 | 7.5 | – | – | – | – | –
26 | – | – | – | – | inactive | inactive | inactive | inactive | Nc1ccc(Nc2cccc(Cl)c2)c2c(=O)[nH]cnc12 | 6.5 | 6.5 | 6 | 6 | – | – | – | – | inactive | –
